# The list is not random: actives were taken first. Their share in the collection is about 0.79%.
# mIAP activ – increases mouse intestinal alkaline phosphatase activity; 330,000 compounds, 0.24% hits; activation factor at 10 µM; muIAP, CDP-Star luminescence, 30 min; active compounds read high; 1 = vehicle-only enzyme signal, 0 = enzyme-free wells;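 active = activation factor of at least 2 at 20 µM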
#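 also added = chemiluminescent substrate CDP-Star | test system = mouse IAP enzyme | signal = chemiluminescence readout | compound = DMSO-dissolved test compounds | incubation = 30 min at room temperature | benchmarks = DMSO wells, no-enzyme wells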
# hIAP block – human IAP inhibition | purified IAP, CDP-Star luminescence, 30 min | inhibition, % at 10 µM | 330,000 compounds, 0.12% hits | AID 2544;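 active = inhibition reaching a set limit with compound at 10 µM in the primary screen, cut at about 35% in these data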;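 also: plate controls were DMSO wells with enzyme for no effect and no-enzyme buffer wells for full effect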
# Target sequence (P09923 whole entry, looked up): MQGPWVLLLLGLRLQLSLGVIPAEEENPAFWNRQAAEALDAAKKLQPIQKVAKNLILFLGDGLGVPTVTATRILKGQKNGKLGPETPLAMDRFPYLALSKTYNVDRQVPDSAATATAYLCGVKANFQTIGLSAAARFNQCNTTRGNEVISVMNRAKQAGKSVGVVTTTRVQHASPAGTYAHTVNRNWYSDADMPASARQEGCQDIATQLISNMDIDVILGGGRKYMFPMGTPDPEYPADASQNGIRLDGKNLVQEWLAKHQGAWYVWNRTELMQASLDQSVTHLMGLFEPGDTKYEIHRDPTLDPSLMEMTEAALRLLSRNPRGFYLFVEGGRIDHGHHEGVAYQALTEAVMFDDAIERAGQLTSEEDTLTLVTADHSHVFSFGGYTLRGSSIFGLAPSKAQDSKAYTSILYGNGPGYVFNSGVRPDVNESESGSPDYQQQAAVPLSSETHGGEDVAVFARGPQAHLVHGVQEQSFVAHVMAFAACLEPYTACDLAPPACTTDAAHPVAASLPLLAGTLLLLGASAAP
# mIAP block – blocks mouse intestinal alkaline phosphatase; purified mouse IAP, CDP-Star luminescence, 30 min; inhibition, % at 10 µM; 330,000 compounds, 0.2% hits; AID 2806;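 active = inhibition of at least 40% at 10 µM in the primary screen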;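 also: plate controls were DMSO with enzyme for no effect and no enzyme wells for full effect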
# bIAP activator – intestinal alkaline phosphatase (bovine) activation; purified bovine IAP, CDP-star luminescence, 30 min; active compounds read high; fold of DMSO-control signal, blank-subtracted; activation factor at 20 µM; 200,000 compounds, 0.17% hits; AID 1016;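 active = activation factor of 2 or more at 20 µM, a signal rise over negative controls twice the positive control's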
# bIAP inh – blocks bovine intestinal alkaline phosphatase activity; purified bovine IAP, CDP-star luminescence, 30 min; inhibition, % at 20 µM; 190,000 tested, under 10 active;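 active = over 50% inhibition of intestinal alkaline phosphatase at 20 µM in the single-dose screen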
#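 System: purified bovine intestinal alkaline phosphatase (IAP) enzyme; Input: IAP diluted 1/65,000,000 in the well; Measured by: CDP-star luminescence signal; Compound dosing: 20 µM single dose; Incubation: 30 min reaction at room temperature.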
# hIAP activ – human IAP activation; P09923; purified human IAP, CDP-Star luminescence, 30 min; active compounds read high; 1 = vehicle-only enzyme, 0 = enzyme-free background; activation factor at 10 µM; 330,000 compounds, 0.16% hits;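 active = activation factor of the enzyme at least 2-fold when tested at 20 µM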
# Numbers without * were called inactive; i = inactive; . = not tested or not shown.
SMILES,mIAP activ,hIAP block,mIAP block,bIAP activator,bIAP inh,hIAP activ
O=C(CCC1CCCCC1)Nc1ncn[nH]1,1.21,-1.8,-21.2,2.3*,-128.4,1.02
O=c1[nH][nH]c(=O)n1-c1ccccc1,0.988,3.7,1.2,0.9,14.5,0.963
COc1ccc(CNC(=S)Nc2ccc(F)c(Cl)c2)cc1OC,2.57*,-52.8,-157.3,1,4.5,1.53
C=CCN1C2CCCC1CC(NC(=O)Nc1cc(C)cc(C)c1)C2 (stereo unspecified),1.69,-37.8,-68.6,2*,-95.5,1.38
CC(COc1ccc(C(C)C)cc1)NC(=O)c1ccc(Br)o1 (stereo unspecified),0.986,-2.2,1.4,.,.,1.02
O=C(Nc1cccc(-c2cccc(F)c2)c1)C1CCN(Cc2ccc(CO)o2)CC1,2.07*,-2.3,-107.3,.,.,1.02
CCOc1ccc2nc(NCCCNC(=O)c3cc(OC)c(OC)c(OC)c3)c(C#N)cc2c1,2.01*,-71.9,-100.9,.,.,1.72
Oc1cccc(NC(=S)Nc2ccc(SC(F)F)cc2)c1,0.874,6.0,12.6,1.1,-11.0,0.94
Fc1ccccc1NC(=S)NCc1ccc(Cl)cc1,1.51,-11.6,-51.0,.,.,1.12
Cc1ccc(CC2C(=O)N(c3nc(C)cc(C)n3)C(=O)C2C)cc1 (stereo unspecified),1.04,-0.1,-3.8,1.1,-5.5,1
N#CCC(=O)Nc1ccc(C(=O)NNC(=S)NC2CCCCC2)cc1,1.01,-75.7,-1.5,.,.,1.76
CCCn1c(N)c(C(c2ccc(OC)cc2)N2CCN(c3ccccc3)CC2)c(=O)[nH]c1=O (stereo unspecified),1.38,-25.3,-38.0,2.6*,-156.4,1.25
C[C@@H]1CN([C@H](C)CO)C(=O)Cc2cc(NC(=O)Nc3ccccc3)ccc2O[C@@H]1CN(C)Cc1ccc2c(c1)OCO2,2.13*,-9.3,-113.4,.,.,1.09
O=C(CCc1ccccc1)Nc1ccnn1C1CCN(C/C=C/c2ccccc2)CC1,1.53,-89.0,-53.0,.,.,1.89
Cc1cc(NCCCn2ccnc2)n2nc(-c3ccc(F)cc3)cc2n1,1.02,-21.7,-1.8,1.4,-44.4,1.22
O=C1CC(=O)N(Cc2cccs2)C(=O)N1,0.994,13.6,0.6,1,4.4,0.864
Cc1cc(C(=O)C(=O)O)c(C)n1-c1ccc(Cl)c(Cl)c1,1.01,-8.0,-1.2,2.5*,-146.5,1.08
COCCNC(=S)N(C)C1(c2ccccc2Cl)CCCCC1=O (stereo unspecified),1.02,3.3,-2.2,1.1,-6.0,0.967
Cc1ccc(SCC(=O)Nc2ccc(N3CCN(C)CC3)c(F)c2)c(C)c1,0.577,-3.3,42.3*,1.3,-27.8,1.03
O=C1SC(SCc2ccccc2)=N/C1=C\c1ccco1,0.751,8.2,24.9,0.8,20.8,0.918
O=C(NN1C(=O)/C(=C/c2cc([N+](=O)[O-])ccc2O)SC1=S)c1ccccc1O,0.487,-5.1,51.3*,.,.,1.05
NS(=O)(=O)c1ccc2c(c1)C1C=CCC1C(C1CC=CCC1)N2 (stereo unspecified),0.436,-3.1,56.4*,0.8,21.4,1.03
CC(C)CNC(=S)NC1CC2CCCC(C1)N2Cc1cccs1 (stereo unspecified),2.63*,1.1,-163.0,1.1,-14.2,0.989
Cc1c(/C=N/NC(=O)CNc2ccccc2)c2ccccn2c1C(=O)c1ccc(Cl)cc1,0.823,12.1,17.7,10.4*,i,0.879
O=C(c1ccccc1)N1CCN(C(=O)c2ccc3c(c2)OCCO3)CC1,1.26,-28.0,-26.4,1,4.2,1.28
SMILES,mIAP activ,hIAP block,mIAP block,bIAP activator,bIAP inh,hIAP activ
CCOc1ccc(N(CC(=O)NC(C(C)C)C(C)C)S(=O)(=O)c2ccc(OC)c(OC)c2)cc1,1.08,-0.2,-7.7,1.1,-9.8,1
CC(C)n1c(-c2ccc(N(C)C)cc2)nc2ccccc21,0.925,-64.6,7.5,3.4*,-241.9,1.65
Cc1ccc(O)c(-c2cc(C(=O)NCc3ccncc3)[nH]n2)c1,0.984,-0.4,1.6,2.1*,-106.5,1
Cc1ccc(S(=O)(=O)N2CCN(CC(=O)NC3CCCc4ccccc43)CC2)c(C)c1 (stereo unspecified),1.27,-2.7,-26.9,56.5*,i,1.03
CCc1ccc(NC(=S)NC2CC3CCCC(C2)N3Cc2cccs2)cc1 (stereo unspecified),5.7*,-50.1,-469.8,1.6,-56.2,1.5
CC(C)CCCCCCNC(=S)Nc1ccc(S(=O)(=O)N2CCOCC2)cc1,2.25*,6.0,-124.7,0.9,5.5,0.94
Cc1ccc(SCCNC(=S)Nc2cc(C)ccc2C)cc1,1.54,-2.6,-54.3,0.4,.,1.03
CCn1c(C(O)c2ccc3c(c2)OCO3)nc2ccccc21 (stereo unspecified),1.02,9.2,-2.5,2.5*,-153.5,0.908
CCOC(=O)c1sc(N=NC2=C(O)CCCC2=O)c(C(=O)OCC)c1C,0.6,24.2,40.0*,1.1,-11.6,0.758
O=C1NC(=S)S/C1=C\c1coc2ccc(O)cc2c1=O,0.541,13.4,45.9*,.,.,0.866
Cc1ccccc1-n1nc2c(c1NC(=O)c1ccc(S(=O)(=O)N(C)C)cc1)CSC2,0.545,0.8,45.5*,1,1.1,0.992
CC(C)[C@H]1COCCS(=O)(=O)N1Cc1ccccc1-c1cccc(Cl)c1,1.01,.,-1.1,.,.,.
O=C(NC1CC2CCC(C1)N2Cc1nnnn1Cc1ccco1)NC12CC3CC(CC(C3)C1)C2 (stereo unspecified),1.36,4.8,-36.2,3.4*,-235.0,0.952
CC(C)C(NC(=O)c1c(F)cccc1F)C(=O)NC1CC(C)(C)NC(C)(C)C1 (stereo unspecified),1.01,-3.7,-0.7,.,.,1.04
CCN(CCNC(=O)C1CCN(Cc2nc(-c3cccc(Cl)c3)oc2C)CC1)c1ccccc1,1.39,10.2,-39.3,2.9*,-187.3,0.898
CCCc1nnc2n1N=C(c1ccc(C)cc1)CS2,0.9,16.1,10.0,.,.,0.839
O=C(c1ccc(N2CCCCC2)c([N+](=O)[O-])c1)N(c1ccccn1)c1ccccn1,1.01,3.1,-1.2,0.9,9.8,0.969
COc1cc(C2CC(c3cccnc3)=NN2c2ccc(F)cc2)cc(OC)c1OC (stereo unspecified),2.23*,-17.8,-122.7,1.4,-38.8,1.18
COc1ccc(C(CCc2ccc(C)o2)NC(=O)Nc2ccc(OC)cc2OC)cc1 (stereo unspecified),2.04*,16.8,-103.5,1.1,-11.5,0.832
Cc1ccc(C(=O)C(NC(=O)c2ccco2)Nc2sc3c(c2C(N)=O)CCCC3)cc1 (stereo unspecified),0.89,-11.9,11.0,3.6*,-262.9,1.12
CC1=C(C)C(=O)C(N2CCOCC2)=CC1=O,.,.,.,0.9,13.5,.
Brc1cccc(C2Nc3cccc4cccc(c34)N2)c1,0.882,22.1,11.8,.,.,0.779
COCCn1nnnc1C(c1cc2cc(C)ccc2[nH]c1=O)N1CCc2ccccc21 (stereo unspecified),0.613,14.6,38.7,0.9,7.3,0.854
Cc1ccc(C(=O)Nc2nnc(CC(=O)N/N=C/c3ccncc3)s2)cc1,0.831,0.8,16.9,1.1,-7.2,0.992
Cc1ccc(C(=O)Nc2cccc(NC(=O)c3ccc(C)o3)n2)o1,0.941,-36.9,5.9,.,.,1.37
COC(=O)c1ccccc1NC(=O)C/C(C)=N/NC(=O)Cc1ccc(Cl)cc1,1.02,-13.6,-1.9,.,.,1.14

# From PubChem BioAssay
